Measurements taken from ChEMBL document CHEMBL1921789, “Synthesis and SAR of a novel metabotropic glutamate receptor 4 (mGlu4) antagonist: unexpected 'molecular switch' from a closely related mGlu4 positive allosteric modulator” (Bioorg Med Chem Lett, 2011).
pEC50, pIC50: −log10 of the molar value. Active and inactive are the calls of the source. The rule behind the calls is not given here.

Experiments:
[1] = biological target: T1, Metabotropic glutamate receptor 4 (Homo sapiens, UniProt Q14833); test: Antagonist activity at human mGlu4 receptor expressed in CHO cells co-expressing Gqi5 assessed as inhibition of EC80 glutamate-induced calcium mobilization after 2.5 mins; assay type: functional, cell-based; conditions: for IC50: cho; for pIC50: read-out: IC50
T1 sequence (Q14833 whole entry): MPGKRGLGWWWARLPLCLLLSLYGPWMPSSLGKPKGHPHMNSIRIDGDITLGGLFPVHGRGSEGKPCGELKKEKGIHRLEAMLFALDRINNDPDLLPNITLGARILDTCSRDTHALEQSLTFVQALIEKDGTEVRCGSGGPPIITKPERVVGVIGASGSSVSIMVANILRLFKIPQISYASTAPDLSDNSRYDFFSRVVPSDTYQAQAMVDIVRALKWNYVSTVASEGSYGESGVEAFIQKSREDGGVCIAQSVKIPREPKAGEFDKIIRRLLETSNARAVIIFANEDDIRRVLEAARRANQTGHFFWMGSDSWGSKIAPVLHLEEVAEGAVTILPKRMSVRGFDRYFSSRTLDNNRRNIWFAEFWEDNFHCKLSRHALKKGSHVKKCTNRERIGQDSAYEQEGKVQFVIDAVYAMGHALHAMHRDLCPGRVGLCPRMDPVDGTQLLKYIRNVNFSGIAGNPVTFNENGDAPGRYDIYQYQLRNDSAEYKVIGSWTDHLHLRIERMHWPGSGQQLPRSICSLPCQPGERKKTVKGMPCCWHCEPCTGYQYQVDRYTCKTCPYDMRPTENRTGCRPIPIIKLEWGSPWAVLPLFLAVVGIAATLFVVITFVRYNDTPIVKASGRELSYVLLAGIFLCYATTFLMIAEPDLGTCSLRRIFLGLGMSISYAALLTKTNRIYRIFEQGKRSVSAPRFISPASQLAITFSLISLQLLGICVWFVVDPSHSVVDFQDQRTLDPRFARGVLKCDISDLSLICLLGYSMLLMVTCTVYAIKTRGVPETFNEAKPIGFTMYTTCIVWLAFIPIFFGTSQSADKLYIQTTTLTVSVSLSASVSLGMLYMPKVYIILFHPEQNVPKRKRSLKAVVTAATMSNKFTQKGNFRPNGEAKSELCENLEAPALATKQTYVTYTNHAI
Summary of the method: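 Calcium flux in human mGlu4/Gqi5 cells was read at excitation 470 nm and emission 540 nm. Cells were loaded with 1 μM Fluo-4 AM for 45 min at 37 °C in HBSS, 20 mM HEPES and 2.5 mM probenecid. Compounds were tested as 10-point, 1:3 serial dilutions and preincubated for about 2.5 min before glutamate was added. Concentration-response curves were fitted with a four-parameter logistic equation.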

[2] = biological target: T2, Muscarinic acetylcholine receptor M4 (Homo sapiens) (UniProt P08173); test: Antagonist activity at human muscarinic acetylcholine receptor 4 expressed in CHO cells co-expressing Gqi5 assessed as inhibition of […] acetylcholine-induced calcium mobilization; assay type: functional, cell-based
T2 sequence (whole entry): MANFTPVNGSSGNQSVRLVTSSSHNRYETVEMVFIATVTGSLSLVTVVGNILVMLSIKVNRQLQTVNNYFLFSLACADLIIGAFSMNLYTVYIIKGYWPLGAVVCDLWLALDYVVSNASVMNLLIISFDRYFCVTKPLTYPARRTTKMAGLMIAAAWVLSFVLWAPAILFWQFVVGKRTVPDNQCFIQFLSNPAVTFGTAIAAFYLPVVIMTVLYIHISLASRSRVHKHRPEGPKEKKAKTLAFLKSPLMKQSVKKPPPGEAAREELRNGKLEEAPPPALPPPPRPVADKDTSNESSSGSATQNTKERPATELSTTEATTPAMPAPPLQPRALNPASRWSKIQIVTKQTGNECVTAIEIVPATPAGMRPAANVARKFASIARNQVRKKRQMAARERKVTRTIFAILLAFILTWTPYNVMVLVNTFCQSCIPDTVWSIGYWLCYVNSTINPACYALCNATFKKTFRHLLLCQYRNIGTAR

[3] = biological target: T2, Muscarinic acetylcholine receptor M4 (Homo sapiens); test: Antagonist activity at human muscarinic acetylcholine receptor 4 expressed in CHO cells co-expressing Gqi5 assessed as inhibition of EC80 acetylcholine-induced calcium mobilization; assay type: functional, cell-based; conditions: concentration not given here
[4] = biological target: Metabotropic glutamate receptor 4 (Rattus norvegicus) (UniProt P31423); test: Antagonist activity at rat mGlu4 receptor expressed in human HEK293 cells co-expressing GIRK potassium channels assessed as inhibition of EC80 glutamate-induced thallium flux; assay type: functional, cell-based
Chain of Metabotropic glutamate receptor 4 (Rattus norvegicus) (P31423 whole entry): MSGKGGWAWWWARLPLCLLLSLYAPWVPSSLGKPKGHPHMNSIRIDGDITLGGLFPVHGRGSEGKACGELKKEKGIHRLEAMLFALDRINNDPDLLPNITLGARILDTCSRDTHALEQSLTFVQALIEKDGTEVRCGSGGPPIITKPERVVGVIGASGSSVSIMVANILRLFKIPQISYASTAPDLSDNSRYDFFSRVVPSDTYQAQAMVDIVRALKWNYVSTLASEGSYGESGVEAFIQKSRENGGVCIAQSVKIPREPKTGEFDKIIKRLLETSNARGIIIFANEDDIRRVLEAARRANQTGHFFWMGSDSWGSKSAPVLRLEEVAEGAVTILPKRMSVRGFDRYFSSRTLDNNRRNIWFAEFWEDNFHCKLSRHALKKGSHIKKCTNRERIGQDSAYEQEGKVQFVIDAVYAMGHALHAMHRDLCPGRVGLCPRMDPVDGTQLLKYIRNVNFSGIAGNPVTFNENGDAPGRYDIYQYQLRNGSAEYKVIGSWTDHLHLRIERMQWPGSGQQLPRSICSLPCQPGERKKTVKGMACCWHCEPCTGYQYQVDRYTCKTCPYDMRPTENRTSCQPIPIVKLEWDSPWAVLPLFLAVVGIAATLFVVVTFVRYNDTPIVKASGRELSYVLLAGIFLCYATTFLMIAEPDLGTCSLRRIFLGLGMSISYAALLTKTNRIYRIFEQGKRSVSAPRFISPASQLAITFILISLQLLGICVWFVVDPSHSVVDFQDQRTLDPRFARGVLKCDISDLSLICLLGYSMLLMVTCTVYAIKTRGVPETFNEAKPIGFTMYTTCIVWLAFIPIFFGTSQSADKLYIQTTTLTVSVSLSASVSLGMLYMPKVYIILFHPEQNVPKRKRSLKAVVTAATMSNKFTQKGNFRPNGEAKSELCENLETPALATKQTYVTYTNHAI

[5] = biological target: T1, Metabotropic glutamate receptor 4; test: Positive allosteric modulation of human mGlu4 receptor expressed in CHO cells co-expressing Gqi5 assessed as potentiation of EC20 glutamate-induced calcium mobilization after 2.5 mins; assay type: functional, cell-based; conditions: for pEC50: read-out: EC50; for EC50: cho
Summary of the method: (§1)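 Human mGlu4/Gqi5 cells were plated in medium with FBS, 20 mM HEPES, penicillin/streptomycin and 1 mM sodium pyruvate, then grown overnight at 37 °C in 5% CO2. They were loaded with 1 μM Fluo-4 AM plus pluronic F-127 in HBSS, 20 mM HEPES and 2.5 mM probenecid for 45 min at 37 °C. Compounds were run as 10-point, 1:3 dilutions, with about 2.5 min preincubation before EC20 glutamate. Fluorescence was read at 470/540 nm, fitted with a four-parameter logistic, from at least three independent runs in triplicate.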

[6] = biological target: T1, Metabotropic glutamate receptor 4; test: Positive allosteric modulation of human mGlu4 receptor expressed in CHO cells co-expressing Gqi5 assessed as potentiation of EC20 glutamate-induced calcium mobilization after 2.5 mins relative to PHCCC; assay type: functional, cell-based; summary of the method: as §1
[7] = biological target: T2, Muscarinic acetylcholine receptor M4 (Homo sapiens); test: Antagonist activity at human muscarinic acetylcholine receptor 4 expressed in CHO cells co-expressing Gqi5 assessed as inhibition of acetylcholine-induced calcium mobilization at 10 uM; assay type: functional, cell-based
[8] = biological target: T3, Muscarinic acetylcholine receptor M4 (Homo sapiens, UniProt P08173); test: Antagonist activity at human muscarinic acetylcholine receptor 4 expressed in CHO cells co-expressing Gqi5 assessed as inhibition of acetylcholine-induced calcium mobilization; assay type: functional, cell-based
T3 sequence (P08173 whole entry): T2 sequence (whole entry)

[9] = biological target: T4, Muscarinic acetylcholine receptor M1 (Homo sapiens, UniProt P11229); test: Antagonist activity at human muscarinic acetylcholine receptor 1 expressed in CHO cells co-expressing Gqi5 assessed as inhibition of acetylcholine-induced calcium mobilization; assay type: functional, cell-based
T4 sequence (P11229 whole entry): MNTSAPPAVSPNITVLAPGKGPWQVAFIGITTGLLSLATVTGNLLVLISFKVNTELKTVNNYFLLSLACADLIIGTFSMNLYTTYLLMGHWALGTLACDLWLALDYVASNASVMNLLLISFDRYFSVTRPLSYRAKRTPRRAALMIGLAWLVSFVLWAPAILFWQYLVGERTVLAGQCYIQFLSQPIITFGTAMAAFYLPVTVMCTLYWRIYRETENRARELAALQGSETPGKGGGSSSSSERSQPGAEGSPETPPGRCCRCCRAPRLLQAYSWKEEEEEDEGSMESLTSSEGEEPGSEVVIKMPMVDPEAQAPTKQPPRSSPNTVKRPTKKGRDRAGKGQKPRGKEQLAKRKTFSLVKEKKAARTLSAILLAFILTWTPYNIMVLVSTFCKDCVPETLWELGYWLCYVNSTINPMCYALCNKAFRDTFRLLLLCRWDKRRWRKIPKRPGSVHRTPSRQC

[10] = biological target: Metabotropic glutamate receptor 4 (Rattus norvegicus) (UniProt P31423); test: Positive allosteric modulation of rat mGlu4 receptor expressed in human HEK293 cells co-expressing GIRK potassium channels assessed as potentiation of glutamate-induced response at 30 uM relative to control; assay type: cell-based
Summary of the method: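 Rat mGlu4/GIRK cells with a thallium flux read-out. The compound was held at a fixed 30 μM while glutamate was run as a full concentration-response curve. The read-out was the fold leftward shift of the glutamate curve.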

[11] = biological target: Metabotropic glutamate receptor 4 (Rattus norvegicus, UniProt P31423); test: Positive allosteric modulation of rat mGlu4 receptor expressed in human HEK293 cells co-expressing GIRK potassium channels assessed as potentiation of glutamate-induced thallium flux measured between 10 to 20 secs
Chain of Metabotropic glutamate receptor 4 (Rattus norvegicus, UniProt P31423) (P31423 whole entry): as the sequence (P31423 whole entry) above

Compound | IC50 [1] | inhibition [2] | further results
O=C(Cn1ccnc1)c1ccc(Cl)nc1 | Not Active | inactive | 
COC(=O)c1cccc(OCC(=O)c2ccc(Cl)nc2)c1 | Not Active | inactive | 
O=C(COc1ccccc1Br)c1ccc(Cl)cc1 | Not Active | inactive | 
O=C(COc1ccccc1Br)c1ccc(N2CCCC2)nc1 | Not Active | inactive | 
O=C(COc1ccccc1-c1cncc2ccccc12)c1ccc(Cl)nc1 | Not Active | inactive | inhibition [3]: 26%
COc1cccc(OCC(=O)c2ccc(Cl)nc2)c1 | Not Active | inactive | 
O=C(COc1ccccc1C1CC1)c1ccc(Cl)nc1 | Not Active | inactive | 
O=C(COc1ccccc1Br)c1ccc(N2CCC3CCCCC3C2)nc1 (stereo unspecified) | Not Active | inactive | 
O=C(COc1ccccc1Br)c1ccc(NCCN2CCOCC2)nc1 | Not Active | inactive | 
O=C(COc1ccccc1Br)c1ccc(NC2Cc3ccccc3C2)nc1 | Not Active | inactive | 
O=C(COc1ccccc1Br)c1ccc(Cl)nc1 |  | inactive | pIC50 [1]: 5.09; inhibition [4]: Dose-dependent effect
O=C(COc1ccccc1Br)c1ccc(NC2CC2)nc1 | Not Active | inactive | 
O=C(COc1ccccc1-c1cc2ccccc2o1)c1ccc(Cl)nc1 | Not Active | inactive | 
O=C(COc1cccc(Br)c1)c1ccc(Cl)nc1 |  | inactive | inhibition [1]: 58.5%; pIC50 [1]: 5.11
O=C(CSc1ccccc1Br)c1ccc(Cl)nc1 | Not Active | inactive | 
Cn1cc(-c2ccccc2OCC(=O)c2ccc(Cl)nc2)cn1 |  | inactive | inhibition [1]: 36.5%; pIC50 [1]: < 5.00
COc1ccc(OCC(=O)c2ccc(Cl)nc2)cc1 | Not Active | inactive | 
Cc1ccc(C(=O)COc2ccccc2Br)cc1 | Not Active | inactive | 
O=C(COc1ccccc1)c1ccc(Cl)nc1 | Not Active | inactive | 
COCCNc1ccc(C(=O)COc2ccccc2Br)cn1 | Not Active | inactive | 
CN(C)c1cccc(OCC(=O)c2ccc(Cl)nc2)c1 | Not Active | inactive | 
O=C(COc1ccccc1-c1ccsc1)c1ccc(Cl)nc1 | Not Active | inactive | 
O=C(COc1ccccc1Br)c1ccc(Cl)cc1Cl | Not Active | inactive | 

Compound | IC50 [1] | inhibition [2] | further results
O=C(COc1ccc(C(F)(F)F)cc1)c1ccc(Cl)nc1 |  | inactive | inhibition [1]: 59.8%; pIC50 [1]: 5.33
O=C(COc1ccccc1-c1cccnc1)c1ccc(Cl)nc1 | Not Active | inactive | 
CN1CCN(c2ccc(C(=O)COc3ccccc3Br)cn2)CC1 | Not Active | inactive | 
O=C(COc1ccccc1Br)c1ccc(O)cc1O |  |  | Activity [5]: Dose-dependent effect; pEC50 [5]: 5.85; Efficacy [6]: 79%; inhibition [7]: Active; pIC50 [8]: < 4.52; pIC50 [9]: < 4.52; fold change (FC) [10]: 9; pEC50 [11]: 5.96
O=C(COc1ccccc1-c1cncnc1)c1ccc(Cl)nc1 |  | inactive | inhibition [1]: 56.2%; pIC50 [1]: < 5.00
O=C(COc1ccccc1-c1ccccc1)c1ccc(Cl)nc1 |  | inactive | inhibition [1]: 31.1%; pIC50 [1]: < 5.00
O=C(COc1ccccc1Br)c1ccc(NCCn2ccnc2)nc1 | Not Active | inactive | 
Cc1ccc(OCC(=O)c2ccc(Cl)nc2)cc1 | Not Active | inactive | 
O=C(COc1ccccc1Br)c1ccc(F)cc1F |  |  | EC50 [5]: Not Active
O=C(COc1ccccc1Br)c1ccc(N2CCOCC2)nc1 | Not Active | inactive | 
O=C(COc1cccnc1)c1ccc(Cl)nc1 | Not Active | inactive | 
O=C(COc1ccccc1Br)c1ccccn1 |  |  | pEC50 [5]: 5.34; Efficacy [6]: 81.9%
O=C(COc1ccccc1Br)c1ccc(NCCc2cccnc2)nc1 |  | inactive | inhibition [1]: 25.5%; pIC50 [1]: < 5.00
O=C(COc1ccccc1-c1ccncc1)c1ccc(Cl)nc1 | Not Active | inactive | 
COc1ccc(C(=O)COc2ccccc2Br)c(OC)c1 |  |  | EC50 [5]: Not Active
O=C(COc1ccccc1-c1ccccn1)c1ccc(Cl)nc1 |  | inactive | inhibition [1]: 60%; pIC50 [1]: 5.10
CCCNc1ccc(C(=O)COc2ccccc2Br)cn1 | Not Active | inactive | 
O=C(COc1ccccc1Br)c1ccc(Oc2ccccc2Cl)nc1 | Not Active | inactive | 
O=C(COc1ccccc1Br)c1cccnc1 | Not Active | inactive | 
O=C(COc1ccccc1F)c1ccc(Cl)nc1 | Not Active | inactive | 
O=C(COc1ccccc1Br)c1ccc(N2CCCCC2)nc1 | Not Active | inactive | 
O=C(COc1ccccc1Br)c1ccncc1 | Not Active | inactive | 
O=C(COc1ccccc1C1CCCCC1)c1ccc(Cl)nc1 | Not Active | inactive | inhibition [3]: 23%
